hIAP block = blocks human intestinal alkaline phosphatase. P09923. inhibition, % at 10 µM. AID 2544. purified IAP, CDP-Star luminescence, 30 min. hit rate 0.12% among 330,000;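 active = inhibition reaching a set limit with compound at 10 µM in the primary screen, cut at about 35% in these data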;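 note: plate controls were DMSO wells with enzyme for no effect and no-enzyme buffer wells for full effect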
Target sequence (P09923 whole entry, looked up): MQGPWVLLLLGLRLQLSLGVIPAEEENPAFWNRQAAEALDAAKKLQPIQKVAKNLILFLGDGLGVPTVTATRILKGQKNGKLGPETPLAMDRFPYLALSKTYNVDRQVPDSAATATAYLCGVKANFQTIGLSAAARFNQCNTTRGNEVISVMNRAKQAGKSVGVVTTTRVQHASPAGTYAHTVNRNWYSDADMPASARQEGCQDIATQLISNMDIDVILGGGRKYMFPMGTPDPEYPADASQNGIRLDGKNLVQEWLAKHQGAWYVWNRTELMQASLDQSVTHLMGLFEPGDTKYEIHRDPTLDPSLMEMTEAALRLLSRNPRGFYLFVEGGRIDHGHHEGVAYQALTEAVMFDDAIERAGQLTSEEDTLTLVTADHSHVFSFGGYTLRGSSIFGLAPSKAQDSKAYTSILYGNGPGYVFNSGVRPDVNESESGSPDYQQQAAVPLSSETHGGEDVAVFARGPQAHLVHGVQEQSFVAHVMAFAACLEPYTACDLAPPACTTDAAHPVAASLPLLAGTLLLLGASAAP
mIAP act = increases mouse intestinal alkaline phosphatase activity. muIAP, CDP-Star luminescence, 30 min; hits give high values; 1 = vehicle-only enzyme signal, 0 = enzyme-free wells. activation factor at 10 µM. hit rate 0.24% among 330,000;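 active = activation factor of at least 2 at 20 µM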
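Assay system: mouse IAP enzyme; Reagent: CDP-Star chemiluminescent phosphatase substrate; Compound: DMSO-dissolved test compounds; Incubation: 30 min, room temperature; Technique: luminescence from enzymatic CDP-Star hydrolysis; Controls: DMSO-only wells and no-enzyme negative control.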
mIAP block = mouse IAP inhibition; purified mouse IAP, CDP-Star luminescence, 30 min; inhibition, % at 10 µM; hit rate 0.2% among 330,000; AID 2806;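 active = inhibition of at least 40% at 10 µM in the primary screen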;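 note: plate controls were DMSO with enzyme for no effect and no enzyme wells for full effect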
hIAP act = human IAP activation; P09923; purified human IAP, CDP-Star luminescence, 30 min; hits give high values; 1 = vehicle-only enzyme, 0 = enzyme-free background; activation factor at 10 µM; hit rate 0.16% among 330,000; AID 2524;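 active = activation factor of the enzyme at least 2-fold when tested at 20 µM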
bIAP inh = intestinal alkaline phosphatase (bovine) inhibition. inhibition, % at 20 µM. 190,000 tested, under 10 active. purified bovine IAP, CDP-star luminescence, 30 min;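 active = over 50% inhibition of intestinal alkaline phosphatase at 20 µM in the single-dose screen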
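test system = bovine IAP enzyme | medium = DEA buffer 100 mM, pH 9.8, with MgCl2 1.0 mM, ZnCl2 0.02 mM | detection = luminescence | dosing = single compound dose of 20 µM, 2% DMSO final | incubation = 30 min reaction at room temperature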
bIAP activator = increases bovine intestinal alkaline phosphatase activity; purified bovine IAP, CDP-star luminescence, 30 min; hits give high values; fold of DMSO-control signal, blank-subtracted; activation factor at 20 µM; hit rate 0.17% among 200,000; AID 1016;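 active = activation factor of 2 or more at 20 µM, a signal rise over negative controls twice the positive control's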
* hit, by the source's call. Most compounds without a hit are left out; they make up all but 0.72% or so of the library.

O=C(Nc1n[nH]c(C2CCCCC2)n1)C1CCCCC1 was read as hIAP block 9, mIAP act 2.3*, mIAP block -133, hIAP act 0.91, bIAP inh inactive and bIAP activator 8.1*.
CCCCCCCCCCSc1n[nH]c(NC(C)=O)n1 was read as hIAP block -8, mIAP act 2.1*, mIAP block -114, hIAP act 1.1, bIAP inh -234 and bIAP activator 3.3*.
For Fc1ccc(CNC(=S)Nc2cccc(Cl)c2)cc1 the results were hIAP block 7, mIAP act 2.4*, mIAP block -138, hIAP act 0.93, bIAP inh -24 and bIAP activator 1.2.
Clc1cccc(Cl)c1CSc1nnc(-c2ccncc2)s1 was read as hIAP block -106, mIAP act 0.98, mIAP block 2 and hIAP act 2.1*.
For COc1ccc(NC(=O)c2cc3c(=O)n(C)c4ccccc4c3s2)cc1OC the results were hIAP block 12, mIAP act 0.91, mIAP block 9, hIAP act 0.88, bIAP inh 2 and bIAP activator 1.
`CC(=O)Nc1cccc(NC(=O)Nc2ccc(C)c(Cl)c2)c1` gave hIAP block -18, mIAP act 2.1*, mIAP block -111, hIAP act 1.2, bIAP inh -2 and bIAP activator 1.
`Cc1ccc(NC(=O)N/C=C/c2ccc(Cl)cc2)cc1` gave hIAP block -24, mIAP act 2.3*, mIAP block -131, hIAP act 1.2 and bIAP activator 0.5.
CN(C1CCCCC1)S(=O)(=O)Cc1ccccc1 was read as hIAP block 9, mIAP act 1, mIAP block -4, hIAP act 0.91, bIAP inh 13 and bIAP activator 0.9.
`Cc1cccc(NC(=O)c2ccc(S(=O)(=O)NCc3cccnc3)cc2)c1` gave hIAP block 2, mIAP act 0.9, mIAP block 10 and hIAP act 0.98.
For Cc1ccc(C(CNS(=O)(=O)c2cc(F)ccc2F)N2CCN(C)CC2)cc1 (stereo unspecified) the results were hIAP block 6, mIAP act 0.91, mIAP block 9 and hIAP act 0.94.
`CN(C)c1nc(NCc2ccccc2)nc(SCC(=O)Nc2ccccc2)n1` gave hIAP block 3, mIAP act 2*, mIAP block -104, hIAP act 0.97, bIAP inh 13 and bIAP activator 0.9.
Screening Cc1ccc(S(=O)(=O)N2CCCCC2)cc1NC(=O)COC(=O)C1=COCCO1 returned hIAP block 3, mIAP act 0.97, mIAP block 3, hIAP act 0.97, bIAP inh -10 and bIAP activator 1.1.
`Cc1noc(-c2ccccc2)c1NC(=O)Nc1ccccc1` gave hIAP block 1, mIAP act 1.5, mIAP block -49 and hIAP act 0.99.
Screening COc1cc(NC(=O)c2ccc(Cl)cc2)c(Cl)cc1NC(=O)c1cccnc1 returned hIAP block -10, mIAP act 0.9, mIAP block 10 and hIAP act 1.1.
For CCOC(=O)c1ccc(N2CCN(c3ccc(F)cc3)CC2)c(NC(=O)Nc2cccc(OC)c2)c1 the results were hIAP block -15, mIAP act 2.8*, mIAP block -184, hIAP act 1.1, bIAP inh 33 and bIAP activator 0.7.
C[C@H](CO)N1C[C@H](C)[C@@H](CN(C)C(=O)NC2CCCCC2)Oc2ccc(NC(=O)NC3CCCCC3)cc2C1=O was read as hIAP block 4, mIAP act 1.9, mIAP block -93 and hIAP act 0.96.
For O=C(NCCCc1ccccc1)Nc1cccc(Cl)c1 the results were hIAP block -6, mIAP act 4.2*, mIAP block -318, hIAP act 1.1, bIAP inh -2 and bIAP activator 1.
Screening CC(C)NC[C@@H](O)c1ccc(O)c(O)c1 returned hIAP block -5, mIAP act 0.57, mIAP block 43*, hIAP act 1.1, bIAP inh 11 and bIAP activator 0.9.
For CCOc1cc(/C=C2\CCC/C(=C\c3cc(Cl)c(O)c(OCC)c3)C2=O)cc(Cl)c1O the results were hIAP block 21, mIAP act 0.56, mIAP block 44*, hIAP act 0.79 and bIAP activator 0.3.

Screening data from PubChem BioAssay.
